In ChEMBL document CHEMBL1933043:

Assays:
[1] = tested on: Influenza A virus; assay: Antiviral activity against influenza A virus (A/swine/OH/511445/2007(H1N1)) Oh7 infected in MDCK cells assessed as inhibition of viral replication after 4 days by quantitative RT-PCR; type: functional; settings: (A/swine/OH/511445/2007(H1N1)) Oh7, MDCK, 96 h, read-out: ED50 (the source's name)
[2] = Cytotoxicity against MDCK cells after 4 days; type: cell-based, Canis lupus familiaris; settings: dog, read-out: TD50
Outline: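 MDCK cells exposed to compounds at 0.1–150 μM with trypsin (10 μg/mL) for up to 4 days. Cells were inspected microscopically. TD50 was taken as the dose causing 50% cell death.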

[3] = Therapeutic index, ratio of TD50 for MDCK cells to ED50 for influenza A virus (A/swine/OH/511445/2007(H1N1)) Oh7; type: cell-based; settings: dog, read-out: Ratio TD50/ED50
Outline: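 MDCK cells infected with swine influenza A/swine/OH/511445/2007 (H1N1, Oh7) and incubated with compound at 0.1–150 μM plus trypsin (10 μg/mL) for up to 4 days. Cytopathic effect was scored, and replication was confirmed by immunofluorescence and Western blot against viral nucleoprotein or whole virus. ED50 is the dose giving 50% virus reduction, and TD50 the dose giving 50% cell death. TI is TD50/ED50.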

Compound | EC50 [1] | CC50 at 96 h [2] | selectivity ratio [3]
O=c1c(OCc2ccccc2)c(-c2ccc(OCc3ccccc3)c(OCc3ccccc3)c2)oc2cc(OCc3ccccc3)cc(O)c12 | > 50 µM |  | 
O=C(Oc1c(-c2ccc(O)c(O)c2)oc2cc(O)cc(O)c2c1=O)c1cc(O)c(O)c(O)c1 | 9.1 µM | 90.2 µM | 9.9
O=C(Oc1cc(-c2oc3cc(O)cc(O)c3c(=O)c2O)ccc1O)c1cc(O)c(O)c(O)c1 | > 50 µM |  | 
O=c1c(O[C@@H]2O[C@H](CO)[C@@H](O)[C@H](O)[C@H]2O)c(-c2ccc(O)c(O)c2)oc2cc(O)cc(O)c12 [ISOQUERCETIN] | 1.2 µM | 45.1 µM | 37.6
NCCCOc1cc(-c2oc3cc(O)cc(O)c3c(=O)c2O)ccc1O | > 50 µM |  | 
Nc1cc(C(=O)Oc2c(-c3ccc(O)c(O)c3)oc3cc(O)cc(O)c3c2=O)ccc1O | 22.6 µM | 60.1 µM | 2.7
O=C(Oc1c(-c2ccc(O)c(O)c2)oc2cc(O)cc(O)c2c1=O)c1cc(O)ccc1O | 19.4 µM | 45.2 µM | 2.3
O=c1c(O)c(-c2ccc(O)c(O)c2)oc2cc(O)cc(O)c12 [QUERCETIN] | 48.2 µM | 83.4 µM | 1.7
O=C(O[C@@H]1Cc2c(O)cc(O)cc2O[C@@H]1c1cc(O)c(O)c(O)c1)c1cc(O)c(O)c(O)c1 [EPIGALOCATECHIN GALLATE] | 8.3 µM | 45.5 µM | 5.5
Nc1ccc(C(=O)Oc2c(-c3ccc(O)c(O)c3)oc3cc(O)cc(O)c3c2=O)cc1O | 24.1 µM | 54.8 µM | 2.3
CCCOc1cc(O)cc2oc(-c3ccc(O)c(O)c3)c(O)c(=O)c12 | > 50 µM |  | 
